SMILES strings stand for the structures. Activity calls are given as the source filed them. The rule behind the calls is not given here.

Here are results for two molecules from ChEMBL document CHEMBL1142234, “Structure-based discovery of an inhibitor of Arf activation by Sec7 domains through targeting of protein-protein complexes” (Proc Natl Acad Sci U S A, 2007).

Test [1] deals with HeLa. Briefly: Dispersion of cis golgi marker KDEL in human HeLa cells at 100 uM for 2 hrs. The format is functional, cell-based. In short, it runs like this: (§1)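 HeLa cells were exposed 2 h to 100 μM compound, with 0.5% DMSO as vehicle control, then fixed. Primary antibody was applied overnight at 4°C in PBS/0.25% BSA/0.01% Tween 20/0.01% saponin: TGN46 1:200, βCOP 1:100, KDEL receptor 1:500. Alexa 488 secondary was applied 20 min at room temperature. Marker localisation was imaged by confocal microscopy.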

Test [2] can be described thus: Inhibition of delta17 Arf1 using ARNO4M. The settings on record: read-out: Ki app. In short, it runs like this: (§2)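 [Δ17]Arf1 lacking its N-terminal helix, GDP-loaded, with the BFA-sensitised Sec7 domain of human ARNO (4 mutations). Inhibitor was preincubated 5 min, then GTP or mGTP was added. Apparent rate constants were fitted. Means ± SD of ≥3 independent experiments.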

Test [3] concerns HeLa. Briefly: Dispersion of cis golgi marker betaCoP in human HeLa cells at 100 uM for 2 hrs. The format is functional, cell-based. The procedure, abridged:
as §1

Test [4] in a line: (§3) Inhibition of human Arf-GDP-ARNO complex at 100 uM by fluorescence anisotropy. The procedure, abridged: (§4)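 Alexa 488 N-terminally labelled [Δ17]Arf1-GDP was held at 10 nM and titrated by serial dilution of wild-type ARNO Sec7, starting at 400 μM, with or without 100 μM inhibitor.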
(In general: Polarisation of emitted light reports the rotation of a fluorescent probe.)

For test [5], the system named is HeLa. Briefly: Dispersion of trans golgi marker TGN46 in human HeLa cells at 100 uM for 2 hrs. The format is functional, cell-based. The procedure, abridged:
as §1

Test [6] is described as follows: Inhibition of mGDP/GTP exchange on delta17 Arf1 at 150 uM.
A short description of test [7]: Inhibition of GTP binding to Arf-ARNO complex. In short, it runs like this: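 Nucleotide-free Arf1/ARNO complex made by removing GDP with alkaline phosphatase (20 units) plus 2 mM EDTA. GTP binding to the complex (0.2 μM) started with 1 μM mGTP, with or without 150 μM inhibitor. Mant fluorescence read at 37°C in Tris pH 8 buffer with MgCl2; mean ± SD of ≥3 experiments.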

In test [8] the test system is MDCK. Briefly: Inhibition of rate of migration in MDCK cells expressing wild type ARNO. The format is functional, cell-based. Particulars: Canis lupus familiaris. The procedure, abridged: (§5)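 MDCK cells carrying tetracycline-repressible myc-wt-ARNO were grown as monolayers on collagen I and scratch-wounded. Cells were kept in MEM/5% FBS with or without compound. Doxycycline at 20 ng/ml repressed the transgene (endogenous ARNO only); without it, wt-ARNO was expressed. Wound closure was imaged every 5 min for 16 h at 37°C. Rate (μm2/h) was taken from hourly area increments over 8 h. Means ± SD of ≥3 experiments.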

The target of test [9] is ADP-ribosylation factor 1 (Homo sapiens) (UniProt P84077). Briefly: Reduction in nucleotide exchange on Arf1 using ARNO4M. In short, it runs like this:
as §2

Test [10] addresses ADP-ribosylation factor 6 (Homo sapiens) (UniProt P62330). The experiment in a line: Inhibition of ARNO-stimulated nucleotide exchange of Arf6. The procedure, abridged: (§6)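 GDP-loaded Arf isoforms truncated of the N-terminal helix (1 μM) with 50 nM Sec7 GEF. Runs were done with or without 150 μM inhibitor, preincubated 5 min, at 37°C in Tris pH 8/NaCl/MgCl2/2-mercaptoethanol buffer. Reaction was started with 2 μM mGTP and nucleotide exchange followed by time-resolved fluorescence.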

Test [11] relates to MDCK. The experiment in a line: Increase in rate of migration of MDCK cells expressing wild type ARNO relative to non-induced wild type ARNO cells. The format is functional, Canis lupus familiaris. The procedure, abridged:
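MDCK cells stably carrying N-terminal c-myc wt-ARNO under a tetracycline-repressible transactivator, grown on collagen I (3 μg/ml). Confluent monolayers were scratch-wounded, then kept in MEM/5% FBS with 20 ng/ml doxycycline (repressed) or without it (induced). Time-lapse imaging every 5 min for 16 h at 37°C, 5% CO2. Wound-area rate (μm2/h) was taken over 1-h intervals for 8 h; mean ± SD, ≥3 experiments.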

The nature of test [12]: Inhibition of delta17 Arf1 activation stimulated by Sec7 domain of BIG1.
The species named for test [13] is Homo sapiens. The experiment in a line: Effect on activation of human RhoA/Gef337 at 150 uM. The procedure, abridged: (§7)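 Specificity panel: each small GTPase (1 μM, GST-fused RhoG or RhoA) with its GEF (50 nM; DH1 domain of TRIO or DH domain of GEF337), with or without 150 μM inhibitor. Exchange started with 2 μM mGTP and followed by time-resolved fluorescence.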

Test [14] relates to MDCK. Briefly: Inhibition of rate of migration of MDCK cells expressing endogenous levels of ARNO. Type of test: functional, cell-based. Particulars: Canis lupus familiaris. In short, it runs like this:
as §5

Test [15] is described as follows: Inhibition of mGTP/GTP exchange on delta17 Arf1 at 150 uM.
Test [16] has as its system HeLa. Briefly: Inhibition of endogenous Arf activation in human HeLa cells. The format is cell-based. In short, it runs like this: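 Activation of endogenous Arf proteins in HeLa cells was measured by pull-down of GTP-loaded Arf through binding to the GGA3 effector.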
The target in test [17] is ADP-ribosylation factor 5 (Homo sapiens) (UniProt P84085). The experiment in a line: Inhibition of ARNO-stimulated nucleotide exchange of Arf5. In short, it runs like this: as §6
Sequence of ADP-ribosylation factor 5 (Homo sapiens) (P84085 whole entry): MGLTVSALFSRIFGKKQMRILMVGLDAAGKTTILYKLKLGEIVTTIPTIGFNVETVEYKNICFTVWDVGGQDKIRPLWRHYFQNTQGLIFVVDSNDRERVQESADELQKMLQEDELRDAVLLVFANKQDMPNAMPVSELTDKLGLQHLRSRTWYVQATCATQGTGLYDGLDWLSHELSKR
Test [18] has as its target ADP-ribosylation factor 1 (Homo sapiens) (UniProt P84077). Briefly: Inhibition of ARNO-stimulated nucleotide exchange of Arf1. The procedure, abridged:
as §6

The species entered for test [19] is Homo sapiens. The test is described as §3. In short, it runs like this:
as §4

Test [20] is filed under the species Homo sapiens. Briefly: Effect on activation of human RhoG/TriD1 at 150 uM. In short, it runs like this:
as §7

Test [21] is described as follows: Inhibition of delta14 Arf5 activation stimulated by Sec7 domain of BIG1.

Sequence of ADP-ribosylation factor 1 (Homo sapiens) (P84077 whole entry): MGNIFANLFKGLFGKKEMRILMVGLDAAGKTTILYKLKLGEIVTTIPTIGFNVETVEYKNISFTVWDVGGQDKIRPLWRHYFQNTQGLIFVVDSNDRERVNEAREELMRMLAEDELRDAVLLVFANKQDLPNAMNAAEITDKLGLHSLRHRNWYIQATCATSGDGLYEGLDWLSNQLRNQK
Sequence of ADP-ribosylation factor 6 (Homo sapiens) (P62330 whole entry, the tested form may be a part, canonical isoform): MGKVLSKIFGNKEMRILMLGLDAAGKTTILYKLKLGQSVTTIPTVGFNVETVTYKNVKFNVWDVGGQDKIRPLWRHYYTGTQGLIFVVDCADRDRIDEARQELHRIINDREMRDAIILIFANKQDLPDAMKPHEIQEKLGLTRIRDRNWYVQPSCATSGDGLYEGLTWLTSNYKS

With `C[C@H]1CCC/C=C/[C@@H]2C[C@H](O)C[C@H]2[C@H](O)/C=C/C(=O)O1` [BREFELDIN A], the outcome in the test with HeLa [1] and in the test with HeLa [3] was Active. In [2], the Ki turned out to be 15 µM. Moreover, the dissociation constant Kd in test [4] worked out at 8.6 µM.

On to `O=[N+]([O-])c1ccc(Nc2c([N+](=O)[O-])ccc3c2=NC2(CCCCC2)N=3)cc1`, for which the outcome (with HeLa [5]; with MDCK [8]; in the test with HeLa [1]; in [12]; in the test with HeLa [3]; with MDCK [14]) was Active. For the same molecule, the outcome (in the test on HeLa [16]; in test [17]; in [18]; in test [21]) was Active. Further, the Kapp is 0.0004 s⁻¹ in test [6], 0.085 s⁻¹ in test [7], 0.0078 s⁻¹ in test [9] and 0.0005 s⁻¹ in [15]. Also, the result (in test [10]; in the test listed under Homo sapiens [19]) was inactive. For the same molecule, the values for the Activity in the test with MDCK [11], in the test filed under Homo sapiens [13] and in the test listed under Homo sapiens [20] were 54%, 0.0028 s⁻¹ and 0.003 s⁻¹, respectively.

One may read the Kd as the free concentration of one partner at which half of the binding sites on the other are occupied at equilibrium, for simple one-to-one binding. High values mean weaker binding, low ones tighter binding.
